Among the data in PMC3755622 (Archives of biochemistry and biophysics, 2013) are Km and Ki values, retold here.

Holding throughout (format): biochemical, Prunus dulcis
The test system of assay [1] is sweet almond β-glucosidase. In words: initial velocity, stopped assay, glucose by hexokinase / G6PDH. The conditions noted are these: pH 6.3, 0.01 M MES, 0.01 M NaCl, 4.6% v/v DMSO, 25°C, H2O. The procedure, abridged:
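Chromatographically purified almond enzyme (65 kD), diluted from stock in 0.01 M MES/0.01 M NaCl pH 6.3, added to about 2 μg/mL to start the reaction at 25.0 °C. Thioglucoside substrate came from DMSO stock. Aliquots were withdrawn and glucose measured by coupled yeast hexokinase/L. mesenteroides G6PDH (10 mM ATP, 5 mM MgSO4, 1 mM NAD+, pH 7.5), reading NADH at 340 nm. Km came from non-linear Michaelis-Menten fit.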

In assay [2] the test system is sweet almond β-glucosidase. In words: p-nitrophenolate absorbance at […] nm. As to conditions: pH 6.3, 0.01 M MES, 0.01 M NaCl, 4.6% v/v DMSO, 25°C.
In assay [3] the target is sweet almond β-glucosidase. Description: inhibition of pNPG hydrolysis, p-nitrophenolate at […] nm. The conditions noted are these: pNPG about 0.1 mM, pH 6.3, 25°C; not detectably hydrolysed.
Assay [4] deals with sweet almond β-glucosidase. Description: KM as Ki from inhibition of pNPG hydrolysis at […] nm. The conditions noted are these: pH 6.3, 0.01 M MES, 0.01 M NaCl, 4.6% v/v DMSO, 25°C; kcat calculated from kcat/KM and KM.

For orientation: Km means the substrate concentration at which the rate is half of its maximum. Turning to `OC[C@H]1O[C@@H](Sc2nc3ccccc3[nH]2)[C@H](O)[C@@H](O)[C@@H]1O` [GlcSBiz, 2'-benzimidazolyl 1-thio-β-D-glucopyranoside], the Km in assay [1] was 2500 µM.
With `O=[N+]([O-])c1ccc(O[C@@H]2O[C@H](CO)[C@@H](O)[C@H](O)[C@H]2O)cc1` [pNPG, p-nitrophenyl β-D-glucopyranoside], in assay [2], the Michaelis-Menten constant (Km) is 2500 µM.
For orientation: Ki means a dissociation constant, usually derived from enzyme kinetics or from competition with a known ligand. In the case of `OC[C@H]1O[C@@H](SC2=NCCS2)[C@H](O)[C@@H](O)[C@@H]1O` [GlcSTaz, 2-thiazolinyl1-thio-β-D-glucopyranoside], the Ki in assay [3] came to 8.7 mM.
Consider `OC[C@H]1O[C@@H](Sc2nc3ccccc3o2)[C@H](O)[C@@H](O)[C@@H]1O` [GlcSBox, 2-benzoxazolyl 1-thio β-D-glucopyranoside], for which the Km in assay [4] was 2700 µM.
For the compound `Cn1c(S[C@@H]2O[C@H](CO)[C@@H](O)[C@H](O)[C@H]2O)nc2ccccc21` [GlcS(N-Me)Biz, 1'-methylbenzimidazol-2'-yl 1-thio-β-D-glucopyranoside], the Km in assay [4] is 47000 µM.
